Tests used:
[1] = Lipophilicity, log D of the compound at pH 7.2; assay type: physicochemical; conditions: buffer
In short: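 Log D determined experimentally at pH 7.2.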

[2] = target: T1, Tyrosine-protein kinase JAK1 (Homo sapiens, UniProt P23458); test: Inhibition of JAK1-mediated STAT3 phosphorylation in IL6-induced human TF1 cells; assay type: cell-based, TF-1
TF-1 = test: Selectivity ratio of EC50 for JAK2-mediated STAT5 phosphorylation in EPO-induced human TF1 cells to EC50 for JAK1-mediated STAT3 phosphorylation in IL6-induced human TF1 cells; assay type: cell-based
[3] = Half life in human liver microsomes; assay type: ADME, Microsome
In short: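 Half-life measured by incubation with in vitro preparations of human liver microsomes.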

Homo sapiens [4] = species: Homo sapiens; test: Selectivity ratio of Ki for JAK2 (unknown origin) to Ki for JAK1 (unknown origin)
In short: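 Biochemical JAK enzyme assay giving Ki, reported as the arithmetic mean of at least three separate determinations. Selectivity is taken as JAK2 Ki divided by JAK1 Ki.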

[5] = target: Tyrosine-protein kinase JAK2 (Homo sapiens, UniProt O60674); test: Inhibition of JAK2 (unknown origin)
[6] = target: T1, Tyrosine-protein kinase JAK1; test: Inhibition of JAK1 (unknown origin)
[7] = Cmax in Sprague-Dawley rat at 5 mg/kg, po; assay type: ADME, organism-based; design: dose 5 mg/kg, route oral; conditions: in vivo
In short: (§1)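 Rat pharmacokinetics given as mean profiles from three animals. Values normalized to 1 mg/kg iv and 5 mg/kg po. Clearance is plasma clearance after iv dosing.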

[8] = Clearance in Sprague-Dawley rat at 1 mg/kg, iv; assay type: ADME, organism-based; design: dose 1 mg/kg, route intravenous; conditions: in vivo; in short: as §1
[9] = AUC in Sprague-Dawley rat at 5 mg/kg, po; assay type: ADME, organism-based; design: dose 5 mg/kg, route oral; conditions: plasma; in short: as §1
[10] = Oral bioavailability in Sprague-Dawley rat at 5 mg/kg; assay type: ADME, organism-based; conditions: in vivo; in short: as §1
[11] = Apparent permeability from apical to basolateral side in MDCK cells; assay type: ADME, cell-based, Canis lupus familiaris; conditions: dog
In short: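 MDCK cells grown in transwell culture. Apparent permeability measured in the apical-to-basolateral direction and reported as the arithmetic mean of at least two separate determinations.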

[12] = Dissociation constant, pKa of the compound; assay type: physicochemical
[13] = target: Non-receptor tyrosine-protein kinase TYK2 (Homo sapiens, UniProt P29597); test: Inhibition of TYK2 (unknown origin)
Homo sapiens [14] = species: Homo sapiens; test: Selectivity ratio of Ki for JAK3 (unknown origin) to Ki for JAK1 (unknown origin)
[15] = target: T2, Tyrosine-protein kinase JAK3 (Homo sapiens, UniProt P52333); test: Inhibition of JAK3 (unknown origin)
T2 sequence (P52333 whole entry): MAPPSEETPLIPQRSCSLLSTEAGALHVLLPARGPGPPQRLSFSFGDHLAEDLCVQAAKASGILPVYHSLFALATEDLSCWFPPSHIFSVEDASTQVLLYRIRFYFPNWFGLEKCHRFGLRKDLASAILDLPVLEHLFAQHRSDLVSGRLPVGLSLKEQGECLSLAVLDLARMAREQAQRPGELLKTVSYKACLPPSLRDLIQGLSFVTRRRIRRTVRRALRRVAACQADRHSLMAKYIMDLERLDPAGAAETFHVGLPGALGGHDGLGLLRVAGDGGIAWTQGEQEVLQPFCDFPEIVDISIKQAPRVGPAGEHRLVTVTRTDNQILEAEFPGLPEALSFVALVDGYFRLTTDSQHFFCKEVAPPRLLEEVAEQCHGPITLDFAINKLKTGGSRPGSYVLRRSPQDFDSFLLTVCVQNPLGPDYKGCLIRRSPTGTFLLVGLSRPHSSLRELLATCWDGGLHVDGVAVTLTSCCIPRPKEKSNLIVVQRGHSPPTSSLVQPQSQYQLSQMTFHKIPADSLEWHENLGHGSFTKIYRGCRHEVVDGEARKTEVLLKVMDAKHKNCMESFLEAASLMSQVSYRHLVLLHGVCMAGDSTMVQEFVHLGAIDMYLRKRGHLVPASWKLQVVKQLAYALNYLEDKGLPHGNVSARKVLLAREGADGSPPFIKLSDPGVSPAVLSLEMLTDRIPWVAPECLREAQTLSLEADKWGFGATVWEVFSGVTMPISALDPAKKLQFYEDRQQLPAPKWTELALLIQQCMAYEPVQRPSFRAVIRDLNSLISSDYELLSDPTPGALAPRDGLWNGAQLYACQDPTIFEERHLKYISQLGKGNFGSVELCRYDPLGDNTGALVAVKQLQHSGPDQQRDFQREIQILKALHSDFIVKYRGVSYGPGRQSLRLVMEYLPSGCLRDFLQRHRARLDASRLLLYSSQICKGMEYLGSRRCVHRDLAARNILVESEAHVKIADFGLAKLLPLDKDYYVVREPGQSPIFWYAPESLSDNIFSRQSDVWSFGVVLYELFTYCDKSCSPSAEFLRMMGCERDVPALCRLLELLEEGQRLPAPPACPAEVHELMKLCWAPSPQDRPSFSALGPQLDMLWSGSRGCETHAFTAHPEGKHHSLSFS

Homo sapiens [16] = species: Homo sapiens; test: Selectivity ratio of Ki for TYK2 (unknown origin) to Ki for JAK1 (unknown origin)

Tyrosine-protein kinase JAK2, sequence (O60674 whole entry): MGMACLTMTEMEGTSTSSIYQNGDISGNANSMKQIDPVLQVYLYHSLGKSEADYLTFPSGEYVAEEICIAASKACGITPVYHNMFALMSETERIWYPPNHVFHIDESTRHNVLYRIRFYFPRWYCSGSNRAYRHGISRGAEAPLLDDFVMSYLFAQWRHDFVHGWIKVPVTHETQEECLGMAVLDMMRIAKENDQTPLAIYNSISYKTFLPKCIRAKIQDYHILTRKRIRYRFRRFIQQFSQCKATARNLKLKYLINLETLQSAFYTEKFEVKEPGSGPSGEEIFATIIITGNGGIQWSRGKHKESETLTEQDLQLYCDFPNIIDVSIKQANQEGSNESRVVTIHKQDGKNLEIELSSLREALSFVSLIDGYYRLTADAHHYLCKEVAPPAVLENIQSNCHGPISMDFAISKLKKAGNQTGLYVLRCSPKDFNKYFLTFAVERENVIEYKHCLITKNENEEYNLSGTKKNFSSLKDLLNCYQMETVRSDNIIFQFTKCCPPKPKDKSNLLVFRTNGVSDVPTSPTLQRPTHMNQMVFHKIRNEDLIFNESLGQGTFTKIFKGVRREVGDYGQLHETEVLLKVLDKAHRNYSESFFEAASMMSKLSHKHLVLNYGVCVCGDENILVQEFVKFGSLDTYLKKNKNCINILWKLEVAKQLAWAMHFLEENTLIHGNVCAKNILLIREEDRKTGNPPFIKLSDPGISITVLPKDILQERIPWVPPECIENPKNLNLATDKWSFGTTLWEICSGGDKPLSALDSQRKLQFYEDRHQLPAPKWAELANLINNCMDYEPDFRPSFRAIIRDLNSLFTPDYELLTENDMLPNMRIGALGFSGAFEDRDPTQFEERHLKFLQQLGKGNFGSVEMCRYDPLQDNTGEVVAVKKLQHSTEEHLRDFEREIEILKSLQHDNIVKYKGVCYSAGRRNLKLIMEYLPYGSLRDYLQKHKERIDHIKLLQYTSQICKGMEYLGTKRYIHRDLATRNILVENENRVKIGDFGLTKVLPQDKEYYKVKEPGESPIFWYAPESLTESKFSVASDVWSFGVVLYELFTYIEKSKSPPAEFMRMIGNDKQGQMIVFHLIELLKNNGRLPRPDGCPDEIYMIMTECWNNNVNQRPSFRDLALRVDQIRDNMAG
T1 sequence (P23458 whole entry): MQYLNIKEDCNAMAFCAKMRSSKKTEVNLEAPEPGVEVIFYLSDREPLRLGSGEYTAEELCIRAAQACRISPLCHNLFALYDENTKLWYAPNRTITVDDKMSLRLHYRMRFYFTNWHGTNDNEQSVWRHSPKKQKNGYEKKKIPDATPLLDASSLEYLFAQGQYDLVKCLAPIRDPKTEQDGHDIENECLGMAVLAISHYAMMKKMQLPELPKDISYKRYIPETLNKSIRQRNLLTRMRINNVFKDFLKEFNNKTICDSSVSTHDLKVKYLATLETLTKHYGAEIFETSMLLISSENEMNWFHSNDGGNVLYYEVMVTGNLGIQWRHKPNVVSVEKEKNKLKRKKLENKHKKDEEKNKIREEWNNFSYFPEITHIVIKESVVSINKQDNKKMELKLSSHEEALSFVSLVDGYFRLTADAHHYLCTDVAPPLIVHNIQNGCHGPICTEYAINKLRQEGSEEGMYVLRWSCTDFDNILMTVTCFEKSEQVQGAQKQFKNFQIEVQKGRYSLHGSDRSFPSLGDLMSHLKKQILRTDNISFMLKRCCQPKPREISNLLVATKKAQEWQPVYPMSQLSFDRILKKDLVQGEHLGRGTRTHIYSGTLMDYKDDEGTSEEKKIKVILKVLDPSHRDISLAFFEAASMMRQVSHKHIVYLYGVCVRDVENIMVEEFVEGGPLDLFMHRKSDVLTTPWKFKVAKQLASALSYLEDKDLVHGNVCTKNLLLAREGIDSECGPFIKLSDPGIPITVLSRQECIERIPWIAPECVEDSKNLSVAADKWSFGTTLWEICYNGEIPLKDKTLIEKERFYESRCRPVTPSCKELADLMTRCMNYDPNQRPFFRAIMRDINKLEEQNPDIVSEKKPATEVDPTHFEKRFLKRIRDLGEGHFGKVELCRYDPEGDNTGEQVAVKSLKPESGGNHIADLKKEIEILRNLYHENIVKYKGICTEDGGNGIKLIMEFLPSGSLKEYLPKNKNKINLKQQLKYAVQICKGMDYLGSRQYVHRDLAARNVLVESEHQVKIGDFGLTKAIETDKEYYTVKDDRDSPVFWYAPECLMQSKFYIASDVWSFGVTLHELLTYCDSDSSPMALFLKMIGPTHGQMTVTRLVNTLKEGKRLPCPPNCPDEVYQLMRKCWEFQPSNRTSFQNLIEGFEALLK
Non-receptor tyrosine-protein kinase TYK2, sequence (P29597 whole entry): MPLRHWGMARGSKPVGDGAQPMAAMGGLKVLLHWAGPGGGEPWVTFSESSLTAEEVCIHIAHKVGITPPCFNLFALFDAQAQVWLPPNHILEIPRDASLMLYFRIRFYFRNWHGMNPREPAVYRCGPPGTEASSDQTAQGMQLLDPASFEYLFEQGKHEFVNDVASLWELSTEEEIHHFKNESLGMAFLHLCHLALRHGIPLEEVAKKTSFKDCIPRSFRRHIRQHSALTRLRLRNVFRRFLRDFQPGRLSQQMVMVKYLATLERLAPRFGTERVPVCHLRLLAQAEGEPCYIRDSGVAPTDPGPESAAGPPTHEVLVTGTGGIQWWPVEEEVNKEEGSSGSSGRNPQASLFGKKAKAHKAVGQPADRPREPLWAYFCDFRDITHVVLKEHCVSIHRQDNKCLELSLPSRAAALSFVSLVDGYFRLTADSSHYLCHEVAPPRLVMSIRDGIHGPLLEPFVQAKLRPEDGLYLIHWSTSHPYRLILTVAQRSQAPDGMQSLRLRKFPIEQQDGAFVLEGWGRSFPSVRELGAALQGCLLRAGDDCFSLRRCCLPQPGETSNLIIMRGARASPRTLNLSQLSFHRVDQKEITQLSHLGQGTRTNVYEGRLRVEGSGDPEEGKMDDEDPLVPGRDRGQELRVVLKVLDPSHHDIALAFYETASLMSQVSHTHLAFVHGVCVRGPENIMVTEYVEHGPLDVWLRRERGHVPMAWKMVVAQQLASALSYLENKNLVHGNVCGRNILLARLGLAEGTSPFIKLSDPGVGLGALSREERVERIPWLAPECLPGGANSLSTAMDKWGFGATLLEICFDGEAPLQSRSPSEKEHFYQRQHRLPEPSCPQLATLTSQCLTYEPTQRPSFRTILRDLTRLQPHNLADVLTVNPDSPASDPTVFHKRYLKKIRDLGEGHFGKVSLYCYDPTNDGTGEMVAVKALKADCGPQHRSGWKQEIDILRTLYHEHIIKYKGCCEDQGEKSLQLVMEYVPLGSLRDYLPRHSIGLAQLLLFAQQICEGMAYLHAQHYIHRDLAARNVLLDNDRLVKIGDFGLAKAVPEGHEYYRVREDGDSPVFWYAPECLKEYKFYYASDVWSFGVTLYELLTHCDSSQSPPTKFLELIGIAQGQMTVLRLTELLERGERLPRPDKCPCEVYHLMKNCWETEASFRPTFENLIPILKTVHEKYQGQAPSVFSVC

Compound	logD [1]	EC50 [2] [µM]	Ratio EC50 (TF-1)	half-life [3] [h]	Ratio Ki (Homo sapiens [4])	Ki [5] [µM]	Ki [6] [µM]	Cmax [7] [µM]	clearance [8] [L/h/kg]	AUC [9] [nM·h]	bioavailability [10] [%]	Papp A→B [11] [nm/s]	pKa [12]	Ki [13] [µM]	Ratio Ki (Homo sapiens [14])	Ki [15] [µM]	Ratio Ki (Homo sapiens [16])
COC(=O)N[C@@H]1CC[C@@H](n2nnc3cnc4[nH]ccc4c32)C1 (racemic)	1.98	0.395	6.8	4.3	2.8	0.033	0.012										
N#CCCN1CCC(n2nnc3cnc4[nH]ccc4c32)CC1	1.12	0.138	4.6	1.9	1.8	0.0037	0.0021	4.9	2.64	1800	28	170					
F[C@@H]1CNCC[C@H]1n1nnc2cnc3[nH]ccc3c21 (racemic)	0.77			15	2.7	0.057	0.021										
CC1(n2nnc3cnc4[nH]ccc4c32)CCN(CCC#N)CC1	1.92			4.8	3.1	0.487	0.156										
N#CCC(=O)N1CCC[C@@H](n2cnc3cnc4[nH]ccc4c32)C1												3	4.34				
COC(=O)N[C@H]1CC[C@H](n2nnc3cnc4[nH]ccc4c32)CC1	2.08	0.433	4	4.8	2.3	0.027	0.012										
CN1CCC[C@H]1C(=O)N1CCC(n2nnc3cnc4[nH]ccc4c32)CC1				1.1	5.9	0.721	0.121										
O[C@H]1CC[C@H](n2nnc3cnc4[nH]ccc4c32)CC1	1.76			1.2													
N[C@H]1CC[C@H](n2nnc3cnc4[nH]ccc4c32)CC1	-0.24			1.1													
N#CCC(=O)N1CCC[C@@H](n2nnc3cnc4[nH]ccc4c32)C1	0.6	0.114	6.8			0.0038		0.4	6.6	1000	41	37	1.96	0.02	> 10	0.024	> 10
CC1(n2nnc3cnc4[nH]ccc4c32)CCN(S(C)(=O)=O)CC1	1.5	0.22	15	32	6.7	0.053	0.0079	0.7	12.7	1000	82	140		0.234	> 10	0.369	> 10
